Assay results from ChEMBL document CHEMBL1157848, “Derivatives of benzimidazole pharmacophore: synthesis, anticonvulsant, antidiabetic and DNA cleavage studies” (2010).
Values belong to the molecule of their own block, whether it stands above or below them. Active and inactive are the calls of the source. The calls are words filed in the database; no cut-off is given here.

Columns and labels:
Rattus norvegicus [1] = experiment: Antidiabetic activity in Wistar albino rat assessed as reduction of fasting blood glucose level administered qd for 9 days by oral glucose tolerance test (RVb = 83.33 +/- 1.54 mg/dl); type: functional
Rattus norvegicus [2] = experiment: Antidiabetic activity in Wistar albino rat assessed as reduction of blood glucose level administered qd for 9 days measured after 90 mins last post dose by oral glucose tolerance test (RVb = 135.7 +/- 2.9 mg/dl); type: functional
Rattus norvegicus [3] = experiment: Antidiabetic activity in Wistar albino rat assessed as reduction of blood glucose level administered qd for 9 days by glucose oxidation method (RVb = […] +/- […] mg/dl); type: functional
Rattus norvegicus [4] = experiment: Antidiabetic activity in Wistar albino rat assessed as reduction of blood glucose level administered qd for 9 days measured after 30 mins last post dose by oral glucose tolerance test (RVb = 183.2 +/- 3.68 mg/dl); type: functional
Nucleic Acid = experiment: Induction of Escherichia coli DNA cleavage at 25 mg after 2 hrs using ethidium bromide staining by agarose gel electrophoresis methos; type: nucleic-acid assay
In short: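 Genomic DNA came from E. coli grown 24 h at 37 °C in nutrient broth. It was extracted by SDS/EDTA lysis, phenol then chloroform–isoamyl alcohol, and ethanol precipitation, and dissolved in TAE. Samples were incubated with the DNA 2 h at 37 °C, mixed 1:1 with bromophenol blue, and run on agarose in TAE at 50 V alongside a DNA marker. Gels were ethidium bromide stained 10–15 min and cleavage judged visually.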

Rattus norvegicus [5] = experiment: Anticonvulsant activity in Wistar albino rat assessed as time spent on stupor phase at 85 mg/kg by MES test (RVb = 218.33 +/- 5.80 sec); type: functional
In short: (§1)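 Maximal electroshock (MES) convulsion model in rats. Duration in seconds of the flexion, extensor, clonus and stupor phases was recorded, along with recovery or death. The vehicle control was 1% w/w gum acacia and phenytoin was the reference. Data are mean ± SEM, with P < 0.05 taken as significant.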

Rattus norvegicus [6] = experiment: Anticonvulsant activity in Wistar albino rat assessed as time spent on tonic flexion phase at 85 mg/kg by MES test (RVb = 3.12 +/- 0.31 sec); type: functional; in short: as §1
Rattus norvegicus [7] = experiment: Anticonvulsant activity in Wistar albino rat assessed as time spent on tonic extensor phase at 85 mg/kg by MES test (RVb = 11 +/- 0.57 sec); type: functional; in short: as §1
Rattus norvegicus [8] = experiment: Anticonvulsant activity in Wistar albino rat assessed as time spent on clonic convulsions phase at 85 mg/kg by MES test (RVb = 16.80 +/- 2.50 sec); type: functional; in short: as §1
Rattus norvegicus [9] = experiment: Anticonvulsant activity in Wistar albino rat assessed as time spent on clonic convulsions phase at 75 mg/kg by MES test (RVb = 16.80 +/-2.50 sec); type: functional; in short: as §1
Rattus norvegicus [10] = experiment: Anticonvulsant activity in Wistar albino rat assessed as time spent on stupor phase at 75 mg/kg by MES test (RVb = 218.33 +/- 5.80 sec); type: functional; in short: as §1
Rattus norvegicus [11] = experiment: Anticonvulsant activity in Wistar albino rat assessed as time spent on tonic flexion phase at 75 mg/kg by MES test (RVb = 3.12 +/- 0.31 sec); type: functional; in short: as §1
Rattus norvegicus [12] = experiment: Anticonvulsant activity in Wistar albino rat assessed as time spent on tonic extensor phase at 75 mg/kg by MES test (RVb = 11 +/- 0.57 sec); type: functional; in short: as §1
Rattus norvegicus [13] = experiment: Anticonvulsant activity in Wistar albino rat assessed as time spent on tonic flexion phase at 70 mg/kg by MES test (RVb = 3.12 +/- 0.31 sec); type: functional; in short: as §1
Rattus norvegicus [14] = experiment: Anticonvulsant activity in Wistar albino rat assessed as time spent on stupor phase at 70 mg/kg by MES test (RVb = 218.33 +/- 5.80 sec); type: functional; in short: as §1
Rattus norvegicus [15] = experiment: Anticonvulsant activity in Wistar albino rat assessed as time spent on clonic convulsions phase at 70 mg/kg by MES test (RVb = 16.80 +/- 2.50 sec); type: functional; in short: as §1
Rattus norvegicus [16] = experiment: Anticonvulsant activity in Wistar albino rat assessed as time spent on tonic extensor phase at 70 mg/kg by MES test (RVb = 11 +/- 0.57 sec); type: functional; in short: as §1
Rattus norvegicus [17] = experiment: Anticonvulsant activity in Wistar albino rat assessed as time spent on stupor phase at 60 mg/kg by MES test (RVb = 218.33 +/- 5.80 sec); type: functional; in short: as §1
Rattus norvegicus [18] = experiment: Anticonvulsant activity in Wistar albino rat assessed as time spent on tonic flexion phase at 60 mg/kg by MES test (RVb = 3.12 +/- 0.31 sec); type: functional; in short: as §1
Rattus norvegicus [19] = experiment: Anticonvulsant activity in Wistar albino rat assessed as time spent on tonic extensor phase at 60 mg/kg by MES test (RVb = 11 +/- 0.57 sec); type: functional; in short: as §1
Rattus norvegicus [20] = experiment: Anticonvulsant activity in Wistar albino rat assessed as time spent on clonic convulsions phase at 60 mg/kg by MES test (RVb = 16.80 +/- 2.50 sec); type: functional; in short: as §1
Rattus norvegicus [21] = experiment: Anticonvulsant activity in Wistar albino rat assessed as time spent on stupor phase at 82 mg/kg by MES test (RVb = 218.33 +/- 5.80 sec); type: functional; in short: as §1
Rattus norvegicus [22] = experiment: Anticonvulsant activity in Wistar albino rat assessed as time spent on clonic convulsions phase at 82 mg/kg by MES test (RVb = 16.80 +/- 2.50 sec); type: functional; in short: as §1
Rattus norvegicus [23] = experiment: Anticonvulsant activity in Wistar albino rat assessed as time spent on tonic flexion phase at 82 mg/kg by MES test (RVb = 3.12 +/- 0.31 sec); type: functional; in short: as §1
Rattus norvegicus [24] = experiment: Anticonvulsant activity in Wistar albino rat assessed as time spent on tonic extensor phase at 82 mg/kg by MES test; type: functional; in short: as §1

SMILES: c1cncc(-c2nnc(CSc3nc4ccccc4[nH]3)o2)c1
Activity (Rattus norvegicus [1]): 81.34 mg/dL | Activity (Rattus norvegicus [2]): 122.8 mg/dL | Activity (Rattus norvegicus [3]): 343.3 mg/dL | Activity (Rattus norvegicus [4]): 181.8 mg/dL

Activity (Nucleic Acid): inactive
SMILES: Oc1ccc(-c2nnc(CSc3nc4ccccc4[nH]3)o2)cc1
Activity (Rattus norvegicus [1]): 80.83 mg/dL | Activity (Rattus norvegicus [2]): 125 mg/dL | Activity (Rattus norvegicus [3]): 166.2 mg/dL | Activity (Rattus norvegicus [4]): 167.5 mg/dL

SMILES: O=[N+]([O-])c1ccc(-c2nnc(CSc3nc4ccccc4[nH]3)o2)c(Cl)c1
Activity (Rattus norvegicus [1]): 77.17 mg/dL | Activity (Rattus norvegicus [2]): 121.7 mg/dL | Activity (Rattus norvegicus [3]): 187.7 mg/dL | Activity (Rattus norvegicus [4]): 155.3 mg/dL

Activity (Nucleic Acid): Active
SMILES: O=C(CSc1nc2ccccc2[nH]1)NN1C(=O)CSC1c1ccccc1O (stereo unspecified)
Time (Rattus norvegicus [5]): 209.3 s | Time (Rattus norvegicus [6]): 3.14 s | Time (Rattus norvegicus [7]): 4.33 s | Time (Rattus norvegicus [8]): 15.62 s

SMILES: O=C(CSc1nc2ccccc2[nH]1)NN1C(=O)CSC1c1ccc(Cl)cc1 (stereo unspecified)
Time (Rattus norvegicus [9]): 1.36 s | Time (Rattus norvegicus [10]): 215.5 s | Time (Rattus norvegicus [11]): 4.56 s | Time (Rattus norvegicus [12]): 12.1 s

SMILES: Cc1ccc(C2SCC(=O)N2NC(=O)CSc2nc3ccccc3[nH]2)cc1 (stereo unspecified)
Time (Rattus norvegicus [13]): 3.12 s | Time (Rattus norvegicus [14]): 207.3 s | Time (Rattus norvegicus [15]): 14.62 s | Time (Rattus norvegicus [16]): 11 s

SMILES: COc1ccc(Cl)cc1C(=O)NCCc1ccc(S(=O)(=O)NC(=O)NC2CCCCC2)cc1 [GLYBURIDE]
Activity (Rattus norvegicus [2]): 105.7 mg/dL | Activity (Rattus norvegicus [3]): 139.2 mg/dL | Activity (Rattus norvegicus [4]): 176.8 mg/dL

SMILES: Nc1ccc(-c2nnc(CSc3nc4ccccc4[nH]3)o2)cc1
Activity (Rattus norvegicus [1]): 80.85 mg/dL | Activity (Rattus norvegicus [2]): 106.5 mg/dL | Activity (Rattus norvegicus [3]): 335.5 mg/dL | Activity (Rattus norvegicus [4]): 155.5 mg/dL

SMILES: Nc1ccc(C2SCC(=O)N2NC(=O)CSc2nc3ccccc3[nH]2)cc1 (stereo unspecified)
Time (Rattus norvegicus [17]): 210.5 s | Time (Rattus norvegicus [18]): 3.15 s | Time (Rattus norvegicus [19]): 5.66 s | Time (Rattus norvegicus [20]): 15.4 s

SMILES: COc1cccc(C2SCC(=O)N2NC(=O)CSc2nc3ccccc3[nH]2)c1O (stereo unspecified)
Time (Rattus norvegicus [21]): 213.8 s | Time (Rattus norvegicus [22]): 16.2 s | Time (Rattus norvegicus [23]): 3.3 s | Time (Rattus norvegicus [24]): 4.21 s

Activity (Nucleic Acid): Active
SMILES: O=C(CSc1nc2ccccc2[nH]1)NN1C(=O)CSC1c1ccc(O)cc1 (stereo unspecified)
Time (Rattus norvegicus [13]): 3.96 s | Time (Rattus norvegicus [14]): 202.1 s | Time (Rattus norvegicus [15]): 1.02 s | Time (Rattus norvegicus [16]): 3.73 s
